Values after ≈ are worked out from the molar mass of the structure shown.
Experiments:
[1] = tested on: Mus musculus; assay: Toxicity in ICR mouse allografted with mouse S180A assessed as mortality at 100 mg/kg, ip qd for 5 days; type: organism-based; design: dose 100 mg/kg, route intraperitoneal; conditions: in vivo, 120 h
Summary of the method: (§1)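 Ascites Sarcoma 180 (1 × 10^7 cells) implanted into ICR mice, six per group; compound in saline ip once daily days 1-5; sacrifice on day 7; total packed cell volume (ascites volume × PCV) compared with controls as T/C %; mortality recorded.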

[2] = tested on: L1210; assay: Antitumor activity against mouse L1210 cells allografted in BDF1 mouse assessed as increase in host lifespan at 50 mg/kg, ip qd for 5 days relative to control; type: functional; conditions: 120 h, route intraperitoneal
Summary of the method: (§2)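 L1210 (1 × 10^5 cells) implanted into BDF1 mice, six per group; compound in saline ip once daily days 1-5; effect read as % increase in life span, ILS = [(treated life span/control life span) − 1] × 100.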

[3] = tested on: Shigella sonnei; assay: Antibacterial activity against Shigella sonnei assessed as growth inhibition after 18 hrs by broth dilution method; type: functional
Summary of the method: (§3)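 Twofold serial dilutions in heart infusion broth. Inoculum was a 24-h heart infusion broth culture diluted 100-fold in physiological saline. Tubes incubated 30 °C for 18 h; the table footnote gives 32 °C for 24 h. MIC in µg/ml is the lowest level giving complete growth inhibition.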

[4] = Antitumor activity against mouse S180A allografted in ICR mouse assessed as tumor growth at 100 mg/kg, ip qd for 5 days measured on day 7 relative to control; type: functional; conditions: route intraperitoneal
Summary of the method: (§4)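 Ascites Sarcoma 180 (1 × 10^7 cells) implanted into ICR mice, six animals per group. Five daily ip injections in saline (days 1–5). Sacrificed day 7. T/C % computed from total packed cell volume (ascites volume × PCV) vs controls. Grades: 100-66 = -, 65-41 = +, 40-11 = ++, 10-0 = +++.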

[5] = tested on: Mus musculus; assay: Toxicity in BDF1 mouse allografted with mouse L1210 cells assessed as mortality at 50 mg/kg, ip qd for 5 days; type: organism-based; design: dose 50 mg/kg, route intraperitoneal; conditions: in vivo, 120 h; summary of the method: as §2
[6] = (§5) Acute toxicity in ip dosed JCL-ICR mouse assessed as animal death; type: organism-based; conditions: JCL-ICR, in vivo
Summary of the method: (§6)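 Groups of ten female JCL-ICR mice given single ip dose in physiological saline; deaths followed over 7 days; LD50 (and LD10) derived by Litchfield–Wilcoxon method.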

[7] = tested on: Mus musculus; assay: as §5; type: organism-based; conditions: in vivo; summary of the method: as §6
[8] = tested on: Rattus norvegicus; assay: Diabetogenic activity in iv dosed Wistar rat assessed as increase in blood sugar level administered as single dose by glucose oxidase method; type: ADME, organism-based; conditions: in vivo
Summary of the method: (§7)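 Male Wistar rats, about 200 g, five per group, fasted 16 h. Single iv dose into the femoral vein in physiological saline, equimolar across compounds. Caudal-vein blood sampled at set times over 24 h. Sugar measured by glucose oxidase.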

[9] = tested on: Mus musculus; assay: Ratio of compound LD10 to streptozotocin LD10 for JCL-ICR mouse; type: ADME, organism-based; conditions: in vivo
[10] = tested on: Escherichia coli; assay: Antibacterial activity against Escherichia coli NIHJ JC-2 assessed as growth inhibition after 18 hrs by broth dilution method; type: functional; conditions: NIHJ JC-2, 18 h; summary of the method: as §3
[11] = tested on: Pseudomonas fluorescens; assay: Antibacterial activity against Pseudomonas fluorescens NIHJ B-254 assessed as growth inhibition after 18 hrs by broth dilution method; type: functional; conditions: NIHJ B-254, 18 h; summary of the method: as §3
[12] = tested on: Staphylococcus aureus; assay: Antibacterial activity against Staphylococcus aureus FDA 209P JC-1 assessed as growth inhibition after 18 hrs by broth dilution method; type: functional; conditions: FDA 209P JC-1, 18 h; summary of the method: as §3
[13] = tested on: Klebsiella pneumoniae; assay: Antibacterial activity against Klebsiella pneumoniae ATCC 10031 assessed as growth inhibition after 18 hrs by broth dilution method; type: functional; conditions: ATCC 10031, 18 h; summary of the method: as §3
[14] = tested on: Micrococcus luteus; assay: Antibacterial activity against Sarcina lutea ATCC 9341 assessed as growth inhibition after 18 hrs by broth dilution method; type: functional; conditions: ATCC 9341, 18 h; summary of the method: as §3
[15] = tested on: Enterococcus faecalis; assay: Antibacterial activity against Streptococcus faecalis ATCC 10541 assessed as growth inhibition after 18 hrs by broth dilution method; type: functional; conditions: ATCC 10541, 18 h; summary of the method: as §3
[16] = tested on: Salmonella typhi; assay: Antibacterial activity against Salmonella typhi IFM 3020 assessed as growth inhibition after 18 hrs by broth dilution method; type: functional, Salmonella enterica subsp. enterica serovar Typhi; conditions: Salmonella enterica, IFM 3020, 18 h
Summary of the method: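 Twofold serial dilutions in heart infusion broth; inoculum from 24 h heart infusion broth culture diluted 100-fold in physiological saline; tubes incubated 30 °C for 18 h; MIC (µg/ml) = lowest level giving complete growth inhibition.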

[17] = tested on: Proteus vulgaris; assay: Antibacterial activity against Proteus vulgaris AHU 1469 assessed as growth inhibition after 18 hrs by broth dilution method; type: functional; conditions: AHU 1469, 18 h; summary of the method: as §3
[18] = Ratio of compound LD50 to streptozotocin LD50 for JCL-ICR mouse; type: ADME, organism-based; conditions: in vivo
[19] = tested on: Bacillus subtilis; assay: Antibacterial activity against Bacillus subtilis ATCC 6633 assessed as growth inhibition after 18 hrs by broth dilution method; type: functional; conditions: ATCC 6633, 18 h; summary of the method: as §3
[20] = tested on: Mus musculus; assay: Toxicity in ICR mouse allografted with mouse S180A assessed as mortality at 125 mg/kg, ip qd for 5 days; type: organism-based; design: dose 125 mg/kg, route intraperitoneal; conditions: in vivo, 120 h; summary of the method: as §1
[21] = Antitumor activity against mouse S180A allografted in ICR mouse assessed as tumor growth at 125 mg/kg, ip qd for 5 days measured on day 7 relative to control; type: functional; conditions: route intraperitoneal; summary of the method: as §4
[22] = Therapeutic index, ratio of LD10 for JCL-ICR mouse to ED90 for mouse S180A cells allografted in ICR mouse; conditions: read-out: TI
[23] = tested on: Mus musculus; assay: Toxicity in BDF1 mouse allografted with mouse L1210 cells assessed as mortality at 100 mg/kg, ip qd for 5 days; type: organism-based; design: dose 100 mg/kg, route intraperitoneal; conditions: in vivo, 120 h; summary of the method: as §2
[24] = Acute toxicity in iv dosed mouse; type: organism-based; conditions: in vivo
[25] = tested on: Mus musculus; assay: Toxicity in BDF1 mouse allografted with mouse L1210 cells assessed as mortality at 200 mg/kg, ip qd for 5 days; type: organism-based; design: dose 200 mg/kg, route intraperitoneal; conditions: in vivo, 120 h; summary of the method: as §2
[26] = tested on: Mus musculus; assay: Toxicity in ICR mouse allografted with mouse S180A assessed as mortality at 50 mg/kg, ip qd for 5 days; type: organism-based; design: dose 50 mg/kg, route intraperitoneal; conditions: in vivo, 120 h; summary of the method: as §1
[27] = Acute toxicity in iv dosed dog; type: organism-based, Canis lupus familiaris; conditions: in vivo
[28] = tested on: L1210; assay: Antitumor activity against mouse L1210 cells allografted in BDF1 mouse assessed as increase in host lifespan at 200 mg/kg, ip qd for 5 days relative to control; type: functional; conditions: 120 h, route intraperitoneal; summary of the method: as §2
[29] = tested on: L1210; assay: Antitumor activity against mouse L1210 cells allografted in BDF1 mouse assessed as increase in host lifespan at 100 mg/kg, ip qd for 5 days relative to control; type: functional; conditions: 120 h, route intraperitoneal; summary of the method: as §2
[30] = Antitumor activity against mouse S180A cells allografted in ip dosed ICR mouse administered qd for 5 days; type: functional; conditions: 120 h; summary of the method: as §4
[31] = tested on: Mus musculus; assay: Toxicity in ip dosed BDF1 mouse allografted with mouse L1210 cells assessed as optimal dose required for mortality administered qd for 5 days; type: organism-based; conditions: in vivo, 120 h
[32] = tested on: L1210; assay: Antitumor activity against mouse L1210 cells allografted in ip dosed BDF1 mouse assessed as 30% increase in host lifespan administered for qd for 5 days; type: functional
[33] = tested on: Rattus norvegicus; assay: Diabetogenic activity in Wistar rat assessed as increase in blood sugar level at 65 mg/kg, iv administered as single dose by glucose oxidase method; type: ADME, organism-based; design: dose 65 mg/kg, route intravenous; conditions: in vivo; summary of the method: as §7
[34] = tested on: Rattus norvegicus; assay: Diabetogenic activity in Wistar rat assessed as increase in blood sugar level at 20 mg/kg, ip qd for 1 month measured 24 hrs last drug dosage by glucose oxidase method; type: ADME, organism-based; design: dose 20 mg/kg, route intraperitoneal; conditions: in vivo
Summary of the method: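 Male Wistar rats, about 150 g, five per group. Drug in physiological saline given ip qd on days 1–30. Blood drawn 24 h after the last dose. Sugar measured by glucose oxidase.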

[35] = Antitumor activity against mouse S180A allografted in ICR mouse assessed as tumor growth at 25 mg/kg, ip qd for 5 days measured on day 7 relative to control; type: functional; conditions: route intraperitoneal; summary of the method: as §4
[36] = tested on: Mus musculus; assay: Toxicity in ICR mouse allografted with mouse S180A assessed as mortality at 25 mg/kg, ip qd for 5 days; type: organism-based; design: dose 25 mg/kg, route intraperitoneal; conditions: in vivo, 120 h; summary of the method: as §1
[37] = Antitumor activity against mouse S180A allografted in ICR mouse assessed as tumor growth at 50 mg/kg, ip qd for 5 days measured on day 7 relative to control; type: functional; conditions: route intraperitoneal; summary of the method: as §4

SMILES | ILS at 50 mg/kg [2] | MIC [3] | Activity [5] | LD50 [6] | LD10 [7] | Activity [8] | MIC [10] | MIC [11] | MIC [12] | MIC [13] | MIC [14] | MIC [16] | MIC [17] | MIC [19] | also measured
CCN(N=O)C(=O)N[C@H]1[C@H](OC)O[C@H](CO)[C@@H](O)[C@@H]1O | 14% | > 1000 µg/mL | Non-toxic | 1700 mg/kg | 1380 mg/kg | Non-toxic | > 1000 µg/mL | > 1000 µg/mL | > 1000 µg/mL | > 1000 µg/mL | > 1000 µg/mL | > 1000 µg/mL | > 1000 µg/mL | > 1000 µg/mL | Activity [1]: Non-toxic; T/C [4]: 65%; Ratio [9]: 2; MIC [15]: > 1000 µg/mL; selectivity ratio [18]: 2
CCCCN(N=O)C(=O)N[C@H]1[C@@H](OC)O[C@H](CO)[C@@H](O)[C@@H]1O |  |  |  |  |  | Non-toxic |  |  |  |  |  |  |  |  | Activity [20]: Non-toxic; T/C [21]: 75%
CN(N=O)C(=O)N[C@@H](C=O)[C@@H](O)[C@H](O)[C@H](O)CO [STREPTOZOCIN] | 44% | > 200 µg/mL | Non-toxic | 360 mg/kg | 235 mg/kg |  | 12.5 µg/mL (≈ 47.1 µM) | 6.3 µg/mL (≈ 23.8 µM) | 1.6 µg/mL (≈ 6.03 µM) | > 200 µg/mL | > 200 µg/mL | > 200 µg/mL | 0.4 µg/mL (≈ 1.51 µM) | 12.5 µg/mL (≈ 47.1 µM) | selectivity ratio [22]: 2.6; Activity [23]: Non-toxic; LD50 [24]: 275 mg/kg; Activity [25]: Non-toxic; Activity [26]: Non-toxic; LD50 [27]: 50 mg/kg; ILS at 200 mg/kg [28]: 0%; ILS at 100 mg/kg [29]: 76%; ED90 [30]: 90 mg/kg/day; Activity [31]: 100 mg/kg/day; Activity [32]: 23 mg/kg/day; Activity [33]: Toxic; Activity [34]: Toxic; T/C [35]: 40%; Activity [36]: Non-toxic; T/C [37]: 26%

— ChEMBL document CHEMBL3272319, “Alkyl streptozotocin analogues with improved biological activities” (J Med Chem, 1976)
